Consider eight compounds from article PMC7564034 (Acta Pharmaceutica Sinica. B, 2019).

Data set [1] relates to LoVo colon cancer xenograft. Briefly: Xenograft tumor growth, SMI combined with 5FU, 14-day treatment. Type of data set: in vivo, Balb/c nude mice. The conditions noted are these: compared to vehicle treated group; SMI 10 mL/kg/day, 5FU 15 mg/kg/3 days i.p., 14 days.
The test system of another data set is LoVo xenografts. Nature of the data set: Xenograft tumor growth, SMI or Rd combined with 5FU, 20-day treatment. Type of data set: in vivo, Balb/c mice. The settings on record: compared to vehicle + saline; SMI 10 mL/kg/day, Rd 5 mg/kg/day, 5FU 15 mg/kg/3 days i.p., 20 days. In short, it runs like this: (§1)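 LoVo-xenograft mice with all tumors above 50 mm3 were dosed i.p. for 20 days: 10 mL/kg/day, 5 mg/kg/day, and/or 5FU 15 mg/kg every 3 days. Body weight and tumor axes were recorded daily; tumor volume = 1/2 × a × b². Tumors were resected after treatment. Weight change was read after 17 days; mean ± SEM.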

Data set [2] can be described thus: Mice body weight in the 5FU combination study. Type of data set: in vivo, Balb/c mice harboring LoVo xenografts. The conditions noted are these: 5FU 15 mg/kg/3 days i.p.; 17-day treatment. The gist of the method:
as §1

Data set [3] is classed as in vivo, mice harboring xenograft tumors. The conditions noted are these: after intraperitoneal injection of Rb1, Rc, or Rd; data not shown.
Data set [4] is classed as in vivo, Balb/c nude mice harboring LoVo xenografts. The conditions noted are these: for Cmax / Tmax: Balb/c nude, mouse, plasma, ip; for AUC0–∞ in plasma relative to those of Re, Rg1, Rg3 and Ro: after single or multiple SMI administration. In short, it runs like this:
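Male LoVo-xenograft nude mice (6 weeks old) received 10 mL/kg i.p., either once or daily for 8 days. Blood (~0.1 mL) was drawn from the oculi chorioideae vein into heparin tubes between 5 min and 96 h after the last dose, 5 mice per time point. Plasma was spun at 8000 rpm for 5 min and extracted with methanol. AUC0–∞ and the multiple/single ratio were derived.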

Data set [5] is classed as in vivo, Balb/c nude mice harboring LoVo xenografts. The conditions noted are these: for AUC0–∞ ratio Multiple/Single in tumors: 8-day vs single SMI 10 mL/kg/day i.p.
The nature of data set [6]: Constituent ratio of ginsenosides in SMI, plasma, tumor and endothelial cells. The settings on record: 20 min after 15-day SMI treatment. Type of data set: in vivo, Balb/c nude mice harboring LoVo xenografts. In short, it runs like this:
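Tissues were sampled 20 min after the last dose of a 15-day i.p. course. Tumors were digested 1 h in DMEM with collagenase I (2 mg/mL) and DNase I (0.1 mg/mL), then strained through 40 μm mesh. CD31+ cells were enriched with PE anti-mouse CD31 and anti-PE magnetic particles, with purity checked by CD45/viability flow cytometry; n = 3. Each ratio = concentration of the constituent / summed eight ginsenosides.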

The next data set relates to VEGF. Nature of the data set: ELISA of VEGF secretion in tumors. Type of data set: in vivo, Balb/c mice harboring LoVo xenografts. The conditions noted are these: 15 days i.p.; SMI, Rd-H 5 mg/kg, Rb1, Rg1; vs vehicle. The gist of the method:
(§2)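 Mice received test compound i.p. for 15 days. Tumors were harvested 20 min after the final dose and homogenized in RIPA buffer. VEGF and FGF were quantified by ELISA kit and normalized to protein content measured by BCA assay. Compared with vehicle.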
(In general: An ELISA detects its analyte on a solid surface through an enzyme-linked reagent.)

The subject of a further data set is FGF. Nature of the data set: ELISA of FGF secretion in tumors. Type of data set: in vivo, Balb/c mice harboring LoVo xenografts. The settings on record: 15 days i.p.; SMI, Rd-H 5 mg/kg, Rb1, Rg1; vs vehicle. The gist of the method:
as §2

The mark [7] stands for this setting: after eight days of SMI 10 mL/kg/day i.p.
Where [8] appears, read: single dose of SMI 10 mL/kg i.p.

Where two headings read alike, the source gives them in different places.

For the compound `O=c1[nH]cc(F)c(=O)[nH]1` [5FU, 5-fluorouracil], the entries for the “Suppression of tumor growth” value (in [1]; in the data set on LoVo xenografts) were 49.0% and 17%, respectively. In addition, the “Suppression of the increase of mice body weight” value in data set [2] was determined as 65%.
As for `CC(C)=CCC[C@](C)(O[C@@H]1O[C@H](CO)[C@@H](O)[C@H](O)[C@H]1O)[C@H]1CC[C@]2(C)[C@@H]1[C@H](O)C[C@@H]1[C@@]3(C)CC[C@H](O)C(C)(C)[C@@H]3CC[C@]12C` [CK, compound K], the “Detection in plasma or tumor tissues” value in data set [3] was “neither Rg3 nor CK could be detected”.
In general, Cmax refers to the maximum level reached in the sampled fluid or tissue. What is called Tmax is the time from dosing to the highest level. Turning to `CC(C)=CCC[C@](C)(O[C@@H]1O[C@H](CO[C@@H]2O[C@H](CO)[C@@H](O)[C@H](O)[C@H]2O)[C@@H](O)[C@H](O)[C@H]1O)[C@H]1CC[C@]2(C)[C@@H]1[C@H](O)C[C@@H]1[C@@]3(C)CC[C@H](O[C@@H]4O[C@H](CO)[C@@H](O)[C@H](O)[C@H]4O[C@@H]4O[C@H](CO)[C@@H](O)[C@H](O)[C@H]4O)C(C)(C)[C@@H]3CC[C@]12C` [Rb1, ginsenoside Rb1], in data set [4] (10 mL/kg), the peak level (Cmax) was 20600 ng/mL and the Tmax was found to be 60 min. In [4] (10 mL/kg/day), the Cmax amounted to 49400 ng/mL and the Tmax was found to be 120 min. Further, the “AUC0–∞ in plasma relative to those of Re, Rg1, Rg3 and Ro” value in [4] is recorded as “more than 20 times”. In data set [5], the “AUC0–∞ ratio Multiple/Single in tumors” value came to 1.64. Further, in data set [6], the “Constituent ratio in TECs” value is listed as 14.9%, the “Constituent ratio in plasma” value came out at 34.5% and the “Constituent ratio in tumor tissues” value is 21.9%. In the data set on VEGF, the “Reduction of the secretion of VEGF in tumors” value stood at 15%. For the same compound, in the data set on FGF, the “Suppression of the secretion of FGF in tumors” value is on record as 99%.
`CC(C)=CCC[C@](C)(O[C@@H]1O[C@H](CO[C@@H]2O[C@@H](CO)[C@H](O)[C@H]2O)[C@@H](O)[C@H](O)[C@H]1O)[C@H]1CC[C@]2(C)[C@@H]1[C@H](O)C[C@@H]1[C@@]3(C)CC[C@H](O[C@@H]4O[C@H](CO)[C@@H](O)[C@H](O)[C@H]4O[C@@H]4O[C@H](CO)[C@@H](O)[C@H](O)[C@H]4O)C(C)(C)[C@@H]3CC[C@]12C` [Rc]: in [4] (10 mL/kg), the highest concentration (Cmax) stood at 7800 ng/mL and the Tmax was found to be 240 min. Besides, in data set [4] (10 mL/kg/day), the Cmax turned out to be 16900 ng/mL and the Tmax is 120 min. The “AUC0–∞ in plasma relative to those of Re, Rg1, Rg3 and Ro” value in data set [4] is “more than 20 times”. The “AUC0–∞ ratio Multiple/Single in tumors” value in data set [5] amounted to 5.67.
On to `CC(C)=CCC[C@](C)(O[C@@H]1O[C@H](CO)[C@@H](O)[C@H](O)[C@H]1O)[C@H]1CC[C@]2(C)[C@@H]1[C@H](O)C[C@@H]1[C@@]3(C)CC[C@H](O)C(C)(C)[C@@H]3[C@@H](O[C@@H]3O[C@H](CO)[C@@H](O)[C@H](O)[C@H]3O[C@@H]3O[C@@H](C)[C@H](O)[C@@H](O)[C@H]3O)C[C@]12C` [Re], for which the Cmax in data set [4] (10 mL/kg) stood at 1600 ng/mL; in data set [4] (10 mL/kg/day), 1300 ng/mL. Also, the Tmax in data set [4] (10 mL/kg) and in data set [4] (10 mL/kg/day) was 10 min each time.
On to `CC(C)=CCC[C@](C)(O[C@@H]1O[C@H](CO)[C@@H](O)[C@H](O)[C@H]1O)[C@H]1CC[C@]2(C)[C@@H]1[C@H](O)C[C@@H]1[C@@]3(C)CC[C@H](O)C(C)(C)[C@@H]3[C@@H](O[C@@H]3O[C@H](CO)[C@@H](O)[C@H](O)[C@H]3O)C[C@]12C` [Rg1], for which, in data set [4] (10 mL/kg), the peak level (Cmax) was 2000 ng/mL and the Tmax was 10 min. In data set [4] (10 mL/kg/day), the concentration peaked (Cmax) at 2100 ng/mL and the Tmax is 10 min. Also, in the data set with VEGF, the “Reduction of the secretion of VEGF in tumors” value is given as 1%. For the same compound, in the data set with FGF, the “Suppression of the secretion of FGF in tumors” value was 97%.
For `CC(C)=CCC[C@](C)(O)[C@H]1CC[C@]2(C)[C@@H]1[C@H](O)C[C@@H]1[C@@]3(C)CC[C@H](O[C@@H]4O[C@H](CO)[C@@H](O)[C@H](O)[C@H]4O[C@@H]4O[C@H](CO)[C@@H](O)[C@H](O)[C@H]4O)C(C)(C)[C@@H]3CC[C@]12C` [Rg3], the Cmax in plasma in data set [4] (setting [7]) was found to be 300 ng/mL; in [4] (setting [8]) it was 100 ng/mL. In addition, the “Time of maximum concentration in plasma” value in [4] (setting [7]) was 20 min; in data set [4] (setting [8]) it was 60 min. In addition, the “Detection in tumors over time” value in data set [5] (20 min, 2, 12, 24, 96 h after single or multiple SMI administration) is on record as “could not be identified at any time”. In data set [3], the “Detection in plasma or tumor tissues” value is listed as “neither Rg3 nor CK could be detected”.
As to `CC1(C)CC[C@]2(C(=O)O[C@@H]3O[C@H](CO)[C@@H](O)[C@H](O)[C@H]3O)CC[C@]3(C)C(=CC[C@@H]4[C@@]5(C)CC[C@H](O[C@@H]6O[C@H](C(=O)O)[C@@H](O)[C@H](O)[C@H]6O[C@@H]6O[C@H](CO)[C@@H](O)[C@H](O)[C@H]6O)C(C)(C)[C@@H]5CC[C@]43C)[C@@H]2C1` [Ro, ginsenoside Ro], in [4] (setting [7]), the Cmax in plasma is 3700 ng/mL and the “Time of maximum concentration in plasma” value stood at 20 min. Further, in data set [4] (setting [8]), the Cmax in plasma turned out to be 3900 ng/mL and the “Time of maximum concentration in plasma” value amounted to 60 min. Besides, the “AUC0–∞ ratio Multiple/Single in tumors” value in data set [5] is 0.92.
